≈ marks a conversion by molar mass, not a printed value.
Tests used:
Format in all cases: functional
Candida albicans [1] = test: Antimicrobial activity against Candida albicans ATCC 10231 at 12.5 ug/ml after 24 hrs; conditions: ATCC 10231, 24 h
Summary of the method: (§1)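 Growth-inhibition microplate test. Strains are grown on Sabouraud-chloramphenicol agar for 48 h at 30 °C, and inoculum is added to RPMI-1640 containing compound at a final 100–6.25, with DMSO ≤2%. Each strain has a growth control (same DMSO, no compound) and a sterility control.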

Cryptococcus neoformans [2] = test: Antimicrobial activity against Cryptococcus neoformans ATCC 32264 at 12.5 ug/ml after 48 hrs; conditions: ATCC 32264, 48 h
Summary of the method: (§2)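 Percent growth inhibition in 96-well microplates. Compound stocks in DMSO (≤2%) were diluted in RPMI-1640 to final 100–6.25 µg/mL, and 100 µL inoculum was added (final 200 µL). Controls were a growth well (inoculum with matching DMSO, no compound) and a sterility well (no inoculum). Inhibition was calculated against growth and sterility wells.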

Cryptococcus neoformans [3] = test: Antimicrobial activity against Cryptococcus neoformans IM 00319 isolate at 12.5 ug/ml after 48 hrs; summary of the method: as §2
Cryptococcus neoformans [4] = test: Antimicrobial activity against Cryptococcus neoformans IM 961951 isolate at 12.5 ug/ml after 48 hrs; summary of the method: as §2
Aspergillus niger = test: Antifungal activity against Aspergillus niger ATCC 9029 after 48 hrs by broth microdilution technique; conditions: ATCC 9029, 48 h
Summary of the method: (§3)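 CLSI broth microdilution: M-27 A2 for yeasts and M-38 A for filamentous fungi. Medium is RPMI-1640 buffered to pH 7.0 with MOPS. Compound is diluted twofold from 250 to 0.98, final DMSO ≤2%. Inoculum is 1–5 × 10³ CFU/mL. Plates are incubated at 35 °C in a moist, dark chamber and read visually at 48 h. MIC100 is the lowest concentration giving total growth inhibition versus drug-free control.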

Cryptococcus neoformans [5] = test: Antifungal activity against Cryptococcus neoformans ATCC 32264 after 48 hrs by broth microdilution technique; conditions: ATCC 32264, 48 h; summary of the method: as §3
Cryptococcus neoformans [6] = test: Antimicrobial activity against Cryptococcus neoformans IM 052470 isolate at 12.5 ug/ml after 48 hrs; summary of the method: as §2
Cryptococcus neoformans [7] = test: Antimicrobial activity against Cryptococcus neoformans IM 972724 isolate at 100 ug/ml after 48 hrs
Summary of the method: (§4)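 Clinical Cryptococcus isolates kept on Sabouraud-dextrose agar slopes; inoculum 1–5 × 10³ CFU/mL. Quinoline DMSO stocks were diluted in RPMI-1640 to final 100–6.25 µg/mL, with DMSO ≤2%. An equal volume of inoculum was added (200 µL per well). Run in triplicate.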

Cryptococcus neoformans [8] = test: Antimicrobial activity against Cryptococcus neoformans IM 031631 isolate at 6.25 ug/ml after 48 hrs; summary of the method: as §2
Cryptococcus neoformans [9] = test: Antimicrobial activity against Cryptococcus neoformans IM 052470 isolate at 100 ug/ml after 48 hrs; summary of the method: as §2
Cryptococcus neoformans [10] = test: Antimicrobial activity against Cryptococcus neoformans IM 972724 isolate at 50 ug/ml after 48 hrs; summary of the method: as §4
Cryptococcus neoformans [11] = test: Antimicrobial activity against Cryptococcus neoformans IM 983040 isolate at 100 ug/ml after 48 hrs; summary of the method: as §4
Cryptococcus neoformans [12] = test: Antimicrobial activity against Cryptococcus neoformans IM 972751 isolate at 100 ug/ml after 48 hrs; summary of the method: as §4
Cryptococcus neoformans [13] = test: Antimicrobial activity against Cryptococcus neoformans IM 972724 isolate at 12.5 ug/ml after 48 hrs; summary of the method: as §4
Cryptococcus neoformans [14] = test: Antimicrobial activity against Cryptococcus neoformans IM 00319 isolate at 6.25 ug/ml after 48 hrs; summary of the method: as §2
Cryptococcus neoformans [15] = test: Antimicrobial activity against Cryptococcus neoformans IM 983036 isolate at 100 ug/ml after 48 hrs; summary of the method: as §4
Cryptococcus neoformans [16] = test: Antimicrobial activity against Cryptococcus neoformans IM 972751 isolate at 25 ug/ml after 48 hrs; summary of the method: as §4
Cryptococcus neoformans [17] = test: Antimicrobial activity against Cryptococcus neoformans IM 972724 isolate at 6.25 ug/ml after 48 hrs; summary of the method: as §4
Saccharomyces cerevisiae = test: Antifungal activity against Saccharomyces cerevisiae ATCC 9763 after 48 hrs by broth microdilution technique; conditions: ATCC 9763, 48 h; summary of the method: as §3
Cryptococcus neoformans [18] = test: Antimicrobial activity against Cryptococcus neoformans ATCC 32264 at 50 ug/ml after 48 hrs; conditions: ATCC 32264, 48 h; summary of the method: as §2
Cryptococcus neoformans [19] = test: Antimicrobial activity against Cryptococcus neoformans IM 031631 isolate at 25 ug/ml after 48 hrs; summary of the method: as §2
Cryptococcus neoformans [20] = test: Antimicrobial activity against Cryptococcus neoformans IM 00319 isolate at 25 ug/ml after 48 hrs; summary of the method: as §2
Nannizzia gypsea = test: Antifungal activity against Microsporum gypseum C115 after 48 hrs by broth microdilution technique; summary of the method: as §3
Cryptococcus neoformans [21] = test: Antimicrobial activity against Cryptococcus neoformans IM 042074 isolate at 12.5 ug/ml after 48 hrs; summary of the method: as §2
Cryptococcus neoformans [22] = test: Antimicrobial activity against Cryptococcus neoformans ATCC 32264 at 25 ug/ml after 48 hrs; conditions: ATCC 32264, 48 h; summary of the method: as §2
Trichophyton rubrum = test: Antifungal activity against Trichophyton rubrum C110 after 48 hrs by broth microdilution technique; conditions: read-out: MIC; summary of the method: as §3
Cryptococcus neoformans [23] = test: Antimicrobial activity against Cryptococcus neoformans IM 983040 isolate at 6.25 ug/ml after 48 hrs; summary of the method: as §4
Cryptococcus neoformans [24] = test: Antimicrobial activity against Cryptococcus neoformans IM 031706 isolate at 100 ug/ml after 48 hrs; summary of the method: as §2
Cryptococcus neoformans [25] = test: Antimicrobial activity against Cryptococcus neoformans IM 961951 isolate at 100 ug/ml after 48 hrs; summary of the method: as §2
Cryptococcus neoformans [26] = test: Antimicrobial activity against Cryptococcus neoformans IM 983036 isolate at 25 ug/ml after 48 hrs; summary of the method: as §4
Cryptococcus neoformans [27] = test: Antimicrobial activity against Cryptococcus neoformans IM 052470 isolate at 50 ug/ml after 48 hrs; summary of the method: as §2
Cryptococcus neoformans [28] = test: Antimicrobial activity against Cryptococcus neoformans IM 042074 isolate at 6.25 ug/ml after 48 hrs; summary of the method: as §2
Cryptococcus neoformans [29] = test: Antimicrobial activity against Cryptococcus neoformans IM 972751 isolate at 50 ug/ml after 48 hrs; summary of the method: as §4
Candida albicans [30] = test: Antimicrobial activity against Candida albicans ATCC 10231 at 25 ug/ml after 24 hrs; conditions: ATCC 10231, 24 h; summary of the method: as §1
Candida albicans [31] = test: Antimicrobial activity against Candida albicans ATCC 10231 at 50 ug/ml after 24 hrs; conditions: ATCC 10231, 24 h; summary of the method: as §1
[32] = tested on: Trichophyton mentagrophytes; test: Antifungal activity against Trichophyton mentagrophytes ATCC 9972 after 48 hrs by broth microdilution technique; conditions: ATCC 9972, 48 h; summary of the method: as §3
Cryptococcus neoformans [33] = test: Antimicrobial activity against Cryptococcus neoformans IM 972751 isolate at 6.25 ug/ml after 48 hrs; summary of the method: as §4
Cryptococcus neoformans [34] = test: Antimicrobial activity against Cryptococcus neoformans IM 031706 isolate at 6.25 ug/ml after 48 hrs; summary of the method: as §2
Cryptococcus neoformans [35] = test: Antimicrobial activity against Cryptococcus neoformans IM 983040 isolate at 12.5 ug/ml after 48 hrs; summary of the method: as §4
Cryptococcus neoformans [36] = test: Antimicrobial activity against Cryptococcus neoformans IM 042074 isolate at 25 ug/ml after 48 hrs; summary of the method: as §2
Candida albicans [37] = test: Antimicrobial activity against Candida albicans ATCC 10231 at 6.25 ug/ml after 24 hrs; conditions: ATCC 10231, 24 h; summary of the method: as §1
Cryptococcus neoformans [38] = test: Antimicrobial activity against Cryptococcus neoformans IM 042074 isolate at 100 ug/ml after 48 hrs; summary of the method: as §2
Aspergillus fumigatus = test: Antifungal activity against Aspergillus fumigatus ATTC 26934 after 48 hrs by broth microdilution technique; summary of the method: as §3

Work on `Cc1cc(-c2ccncc2)nc2ccccc12` yielded an inhibition at 12.5 µg/mL (Candida albicans [1]) of 41%, an inhibition at 12.5 µg/mL (Cryptococcus neoformans [2]) of 90.5% and an inhibition at 12.5 µg/mL (Cryptococcus neoformans [3]) of 32%. For the same compound, the inhibition at 12.5 µg/mL (Cryptococcus neoformans [4]) was 34%, the MIC (Aspergillus niger) was 200 µg/mL (≈ 908 µM) and the MIC (Cryptococcus neoformans [5]) was 25 µg/mL (≈ 113 µM). For the same compound, the inhibition at 12.5 µg/mL (Cryptococcus neoformans [6]) was 24%, the inhibition at 100 µg/mL (Cryptococcus neoformans [7]) was 74% and the inhibition at 6.25 µg/mL (Cryptococcus neoformans [8]) was 12%. The inhibition at 100 µg/mL (Cryptococcus neoformans [9]) was 99%, the inhibition at 50 µg/mL (Cryptococcus neoformans [10]) was 23% and the inhibition at 100 µg/mL (Cryptococcus neoformans [11]) was 45%. For the same compound, the inhibition at 100 µg/mL (Cryptococcus neoformans [12]) was 98%, the inhibition at 12.5 µg/mL (Cryptococcus neoformans [13]) was 0% and the inhibition at 6.25 µg/mL (Cryptococcus neoformans [14]) was 12%. For the same compound, the inhibition at 100 µg/mL (Cryptococcus neoformans [15]) was 79%, the inhibition at 25 µg/mL (Cryptococcus neoformans [16]) was 9% and the inhibition at 6.25 µg/mL (Cryptococcus neoformans [17]) was 0%. It also gave an MIC (Saccharomyces cerevisiae) of 50 µg/mL (≈ 227 µM), an inhibition at 50 µg/mL (Cryptococcus neoformans [18]) of 100% and an inhibition at 25 µg/mL (Cryptococcus neoformans [19]) of 57%. It also gave an inhibition at 25 µg/mL (Cryptococcus neoformans [20]) of 52%, an MIC (Nannizzia gypsea) of 25 µg/mL (≈ 113 µM) and an inhibition at 12.5 µg/mL (Cryptococcus neoformans [21]) of 76%. For the same compound, the inhibition at 25 µg/mL (Cryptococcus neoformans [22]) was 100%, the MIC (Trichophyton rubrum) was 25 µg/mL (≈ 113 µM) and the inhibition at 6.25 µg/mL (Cryptococcus neoformans [23]) was 0%. It also gave an inhibition at 100 µg/mL (Cryptococcus neoformans [24]) of 100%, an inhibition at 100 µg/mL (Cryptococcus neoformans [25]) of 97% and an inhibition at 25 µg/mL (Cryptococcus neoformans [26]) of 45%. It also gave an inhibition at 50 µg/mL (Cryptococcus neoformans [27]) of 75%, an inhibition at 6.25 µg/mL (Cryptococcus neoformans [28]) of 68% and an inhibition at 50 µg/mL (Cryptococcus neoformans [29]) of 20%. For the same compound, the inhibition at 25 µg/mL (Candida albicans [30]) was 63%, the inhibition at 50 µg/mL (Candida albicans [31]) was 73% and the MIC [32] was 25 µg/mL (≈ 113 µM). It also gave an inhibition at 6.25 µg/mL (Cryptococcus neoformans [33]) of 0%, an inhibition at 6.25 µg/mL (Cryptococcus neoformans [34]) of 21% and an inhibition at 12.5 µg/mL (Cryptococcus neoformans [35]) of 0%. For the same compound, the inhibition at 25 µg/mL (Cryptococcus neoformans [36]) was 87%, the inhibition at 6.25 µg/mL (Candida albicans [37]) was 19% and the inhibition at 100 µg/mL (Cryptococcus neoformans [38]) was 92%. For the same compound, the MIC (Aspergillus fumigatus) was 50 µg/mL (≈ 227 µM).
